Test results taken from ChEMBL document CHEMBL4334488 (J Med Chem, 2019).

Experiments:
[1] = molecular target: T1, Histamine H3 receptor (Homo sapiens, UniProt Q9Y5N1); experiment: Displacement of 3 nM [3H]Nalpha-methylhistamine from human H3R expressed in Sf9 cell membranes co-expressing Gia2 and beta1gamma2 by competition binding assay
Procedure, shortened: (§1)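 Competition binding on Sf9 membranes in 100 μL with 0.2% BSA. Membrane protein: 5−25 μg (H4R), 24−35 μg (H3R), 15 μg (H2R), 23 μg (H1R). Normalized total binding was plotted against log competitor. Two to four independent experiments, each in triplicate.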

[2] = Chemical stability in PBS buffer at pH 7.4 at 200 uM at 23 degC measured over 24 hrs by RP-HPLC analysis; format: physicochemical; details: pH 7.4, 24 h
Procedure, shortened: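 Compounds diluted to 200 μM in PBS pH 7.4 from a 10 mM DMSO stock, incubated at 23 °C for 24 h, and analysed by RP-HPLC with detection at 220 nm.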

[3] = molecular target: T2, Histamine H4 receptor (Homo sapiens, UniProt Q9H3N8); experiment: Agonist activity at human H4R by [35S]-GTPgammaS-binding assay; format: functional
[4] = molecular target: T3, Histamine H4 receptor (Mus musculus, UniProt Q91ZY2); experiment: Agonist activity at mouse H4R by [35S]-GTPgammaS-binding assay; format: functional
T3 sequence (Q91ZY2 whole entry): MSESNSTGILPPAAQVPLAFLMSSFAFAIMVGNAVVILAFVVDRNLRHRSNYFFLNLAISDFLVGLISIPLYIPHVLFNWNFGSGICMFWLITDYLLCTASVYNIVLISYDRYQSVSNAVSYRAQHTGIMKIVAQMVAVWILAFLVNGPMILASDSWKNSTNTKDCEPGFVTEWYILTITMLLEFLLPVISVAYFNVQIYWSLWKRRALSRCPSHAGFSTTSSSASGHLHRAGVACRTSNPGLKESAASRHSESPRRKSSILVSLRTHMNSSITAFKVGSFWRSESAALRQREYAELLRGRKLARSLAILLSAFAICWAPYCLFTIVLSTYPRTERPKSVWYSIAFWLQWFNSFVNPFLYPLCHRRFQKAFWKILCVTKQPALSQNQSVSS

[5] = molecular target: T4, Histamine H4 receptor (Mus musculus) (UniProt Q91ZY2)
T4 sequence (whole entry): T3 sequence (Q91ZY2 whole entry)

[6] = molecular target: T2, Histamine H4 receptor
[7] = molecular target: Histamine H4 receptor (Rattus norvegicus) (UniProt Q91ZY1)
[8] = molecular target: T2, Histamine H4 receptor; experiment: Displacement of 40 nM [3H]-histamine from human H4R expressed in Sf9 cell membranes co-expressing Gia2 and beta1gamma2 by competition binding assay; procedure, shortened: as §1
[9] = molecular target: T1, Histamine H3 receptor; experiment: Displacement of 2 nM [3H]UR-PI294 from human H3R expressed in Sf9 cell membranes co-expressing Gia2 and beta1gamma2 by competition binding assay
Procedure, shortened: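 Competition binding on Sf9 membranes in 100 μL with 0.2% BSA. Membrane protein: 5−25 μg (H4R), 24−35 μg (H3R), 15 μg (H2R), 23 μg (H1R). […] Normalized total binding was plotted against log competitor. Two to four independent experiments, each in triplicate.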

[10] = molecular target: Histamine H1 receptor (Homo sapiens, UniProt P35367); experiment: Displacement of 5 nM [3H-pyrilamine from human H1R expressed in Sf9 cell membranes co-expressing RGS4 by competition binding assay; procedure, shortened: as §1
[11] = species on record: Homo sapiens; experiment: Selectivity index, ratio of Ki for displacement of 2 nM [3H]UR-PI294 from human H3R expressed in Sf9 cell membranes co-expressing Gia2 and beta1gamma2 by competition binding assay to Ki for displacement of 40 nM [3H]-histamine from human H4R expressed in Sf9 cell membranes co-expressing Gia2 and beta1gamma2 by competition binding assay
[12] = species on record: Homo sapiens; experiment: Selectivity index, ratio of Ki for [3H]UR-DE257 from human H2R expressed in Sf9 cell membranes co-expressing GsalphaS by competition binding assay to Ki for displacement of 40 nM [3H]-histamine from human H4R expressed in Sf9 cell membranes co-expressing Gia2 and beta1gamma2 by competition binding assay
[13] = molecular target: Histamine H2 receptor (Homo sapiens, UniProt P25021); experiment: Displacement of 20 nM [3H]UR-DE257 from human H2R expressed in Sf9 cell membranes co-expressing GsalphaS by competition binding assay; procedure, shortened: as §1
[14] = Chemical stability in EtOH/H2O (70:30) at -20 degC measured over 11 months; format: physicochemical; details: 8035.5 h
Procedure, shortened: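 Radioligand stored in EtOH/H2O 70:30 at −20 °C. Radiochemical purity was checked by HPLC with UV and radiometric detection after spiking with the unlabeled compound, 4 days after synthesis and again after 11 months.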

[15] = molecular target: T2, Histamine H4 receptor; experiment: Binding affinity to human H4R

Histamine H1 receptor, sequence (P35367 whole entry, looked up): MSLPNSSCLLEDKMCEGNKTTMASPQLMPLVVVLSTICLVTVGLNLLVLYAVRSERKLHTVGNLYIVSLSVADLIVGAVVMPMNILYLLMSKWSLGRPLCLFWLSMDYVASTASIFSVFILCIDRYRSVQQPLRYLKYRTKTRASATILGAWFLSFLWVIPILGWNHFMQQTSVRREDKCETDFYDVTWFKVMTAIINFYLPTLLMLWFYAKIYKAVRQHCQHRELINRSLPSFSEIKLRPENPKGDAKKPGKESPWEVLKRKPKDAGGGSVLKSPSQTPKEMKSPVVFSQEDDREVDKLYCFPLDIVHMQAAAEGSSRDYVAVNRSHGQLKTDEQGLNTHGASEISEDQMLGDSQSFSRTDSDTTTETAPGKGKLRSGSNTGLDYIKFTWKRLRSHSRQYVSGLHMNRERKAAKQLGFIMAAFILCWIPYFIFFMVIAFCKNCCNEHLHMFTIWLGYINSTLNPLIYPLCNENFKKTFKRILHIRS
T1 sequence (Q9Y5N1 whole entry): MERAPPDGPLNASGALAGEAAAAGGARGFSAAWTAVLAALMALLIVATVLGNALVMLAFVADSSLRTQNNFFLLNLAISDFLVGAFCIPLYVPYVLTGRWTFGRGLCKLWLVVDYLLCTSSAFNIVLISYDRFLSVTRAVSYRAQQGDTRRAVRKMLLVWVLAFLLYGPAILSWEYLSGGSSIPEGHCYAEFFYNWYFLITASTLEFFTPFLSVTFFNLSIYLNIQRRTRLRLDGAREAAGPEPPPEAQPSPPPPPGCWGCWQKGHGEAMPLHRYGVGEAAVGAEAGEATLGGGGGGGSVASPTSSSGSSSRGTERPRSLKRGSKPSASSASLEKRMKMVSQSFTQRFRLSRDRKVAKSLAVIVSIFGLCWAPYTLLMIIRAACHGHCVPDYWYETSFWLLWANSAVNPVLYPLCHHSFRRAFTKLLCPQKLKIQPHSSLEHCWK
T2 sequence (Q9H3N8 whole entry): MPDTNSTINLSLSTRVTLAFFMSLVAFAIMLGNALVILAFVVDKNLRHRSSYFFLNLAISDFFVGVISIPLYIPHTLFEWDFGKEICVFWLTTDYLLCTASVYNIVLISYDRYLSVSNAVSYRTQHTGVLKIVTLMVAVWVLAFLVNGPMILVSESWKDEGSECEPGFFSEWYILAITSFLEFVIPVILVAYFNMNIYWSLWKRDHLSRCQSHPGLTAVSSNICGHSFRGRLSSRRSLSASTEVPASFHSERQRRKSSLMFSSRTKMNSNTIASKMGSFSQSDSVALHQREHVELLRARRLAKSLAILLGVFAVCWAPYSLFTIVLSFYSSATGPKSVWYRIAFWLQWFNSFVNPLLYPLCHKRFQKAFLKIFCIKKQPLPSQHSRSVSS
Histamine H4 receptor (Rattus norvegicus), sequence (Q91ZY1 whole entry): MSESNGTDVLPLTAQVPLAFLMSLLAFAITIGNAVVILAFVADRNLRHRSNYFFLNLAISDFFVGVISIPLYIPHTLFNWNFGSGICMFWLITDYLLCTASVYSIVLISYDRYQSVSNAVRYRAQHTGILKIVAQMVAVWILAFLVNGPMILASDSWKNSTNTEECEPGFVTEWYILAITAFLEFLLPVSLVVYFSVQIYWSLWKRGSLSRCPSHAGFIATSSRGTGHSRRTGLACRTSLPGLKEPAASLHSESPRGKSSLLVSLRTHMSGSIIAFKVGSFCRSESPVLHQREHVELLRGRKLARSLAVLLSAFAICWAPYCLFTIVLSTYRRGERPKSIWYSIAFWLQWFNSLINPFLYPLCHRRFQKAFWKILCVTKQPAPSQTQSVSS
Histamine H2 receptor, sequence (P25021 whole entry): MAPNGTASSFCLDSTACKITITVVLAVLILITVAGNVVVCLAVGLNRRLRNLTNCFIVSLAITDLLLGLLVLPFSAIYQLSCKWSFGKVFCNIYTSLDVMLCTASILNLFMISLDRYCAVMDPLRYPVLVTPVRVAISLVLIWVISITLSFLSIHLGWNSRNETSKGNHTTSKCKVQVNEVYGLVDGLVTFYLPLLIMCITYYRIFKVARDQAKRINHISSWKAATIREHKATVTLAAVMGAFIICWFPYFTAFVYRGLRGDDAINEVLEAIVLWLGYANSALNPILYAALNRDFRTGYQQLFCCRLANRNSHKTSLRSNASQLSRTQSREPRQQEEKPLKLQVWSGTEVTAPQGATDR

| Structure (SMILES) | Ki [1] [µM] | Ki [9] [µM] | Ki [10] [µM] | other results |
| --- | --- | --- | --- | --- |
| CC(C)(C)CNc1nccc(N2CCc3nc[nH]c3C2)n1.O=C(O)C(F)(F)F.O=C(O)C(F)(F)F | 0.00331 |  |  | Stability [2]: Stable |
| NC(=NCc1ccc(Cl)cc1)SCCCc1cnc[nH]1 [CLOBENPROPIT] |  |  |  | EC50 [3]: 0.0224 µM; EC50 [4]: 0.851 µM |
| S=C(NC1CCCCC1)N1CCC(c2cnc[nH]2)CC1 |  |  |  | pKb [5]: 7.12; pKb [6]: 6.83; pKb [7]: 6.44 |
| CC(C)(C)CNc1nccc(NCCc2c[nH]cn2)n1 |  | 0.00955 |  | Ki [8]: 0.204 µM |
| CC(C)(C)CNc1nccc(NCCCN)n1 | 5.62 | 5.62 | > 10 |  |
| N=C(NCc1ccc(Cl)cc1)SCCCc1c[nH]cn1 |  |  |  | pKb [7]: 6.28 |
| CC(C)(C)CNc1nccc(N2CCCNCC2)n1 |  | 0.537 |  |  |
| CC(C)(C)CNc1nccc(N2CCNCC2)n1 | > 10 |  |  |  |
| CN[C@@H]1CCN(c2ccnc(NCC(C)(C)C)n2)C1 | 0.0275 | 0.0275 |  |  |
| CC(C)(C)CNc1nccc(NCCN)n1 | 0.692 |  | > 1 |  |
| CC(C)(C)CNc1nccc(NC2CCNC2)n1 (stereo not given) | 0.204 | 0.204 | > 10 |  |
| CN1CCCN(c2ccnc(NCC(C)(C)C)n2)CC1.O=C(O)C(F)(F)F.O=C(O)C(F)(F)F | 2.4 |  | > 10 | Stability [2]: Stable |
| Cc1[nH]cnc1CSCCNc1ccnc(NCC(C)(C)C)n1 | > 10 |  | > 1 |  |
| CC(C)(C)CNc1nccc(NC2CCNCC2)n1 | 3.47 | 3.47 | > 10 | Ratio Ki [11]: 1.6; Ratio Ki [12]: > 4.7; Ki [8]: 1.91 µM; Ki [13]: > 10 µM |
| CC(C)(C)CNc1nccc(N2CCN(CCN)CC2)n1 | > 10 |  |  |  |
| CC(C)(C)CNc1nccc(N2CCN(C(=N)N)CC2)n1 | 6.03 |  | > 1 |  |
| O=C(O)C(F)(F)F.O=C(O)C(F)(F)F.[3H]C([3H])([3H])N(C)[C@@H]1CCN(c2ccnc(NCC(C)(C)C)n2)C1 |  |  |  | Stability [14]: Stable |
| CN1CCN(c2ccnc(NCC(C)(C)C)n2)CC1 | 5.5 |  |  |  |
| CN(C)[C@@H]1CCN(c2ccnc(NCC(C)(C)C)n2)C1.O=C(O)C(F)(F)F.O=C(O)C(F)(F)F |  |  | > 10 | Stability [2]: Stable |
| CC(C)(C)CNc1nccc(N2CCCN(C(=N)N)CC2)n1 | > 10 |  |  |  |
| CCC(=O)N[C@@H]1CCN(c2ccnc(NCC(C)(C)C)n2)C1 | 3.02 | 3.02 |  |  |
| NC(=NCCc1ccc(I)cc1)SCCCc1cnc[nH]1 [IODOPHENPROPIT] |  |  |  | Ki [15]: 0.0126 µM |
| CC(C)(C)CNc1nccc(NCCCc2c[nH]cn2)n1 |  | 0.00933 |  |  |
| CC(C)(C)CNc1nccc(N2CC[C@@H](NC(=N)N)C2)n1.O=C(O)C(F)(F)F.O=C(O)C(F)(F)F | 1.12 |  | > 10 | Stability [2]: Stable |
| CC(C)(C)CNc1nccc(N2CC[C@@H](N)C2)n1 | 0.0138 |  |  |  |
